Reference: ChEMBL document CHEMBL1275387, “Intramolecular reductive cyclization strategy to the synthesis of (-)-6-methyl-3-hydroxy-piperidine-2-carboxylic acid, (+)-6-methyl-(2-hydroxymethyl)-piperidine-3-ol and their glycosidase inhibitory activity” (Bioorg Med Chem, 2010)

Legend:
[1] = Inhibition of yeast alpha-glucosidase after 90 mins by spectrophotometric analysis; parameters: species or system Saccharomyces cerevisiae
[2] = (§1) Inhibition of almond seed N-Acetyl-beta-D-glucosaminidase at 1 mM after 90 mins by spectrophotometric analysis; parameters: species or system Prunus dulcis
Method in brief: (§2)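 Each enzyme was screened with inhibitor at a single concentration of 1 mM, and percent inhibition was recorded. Reported values are the average of three sets of assays.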

Prunus dulcis [3] = assay: as §1; method in brief: as §2
[4] = (§3) Inhibition of almond seed beta-glucosidase at 1 mM after 90 mins by spectrophotometric analysis; parameters: species or system Prunus dulcis; method in brief: as §2
Prunus dulcis [5] = assay: as §3; method in brief: as §2
[6] = (§4) Inhibition of almond seed alpha-mannosidase at 1 mM after 90 mins by spectrophotometric analysis; parameters: species or system Prunus dulcis; method in brief: as §2
Prunus dulcis [7] = assay: as §4; method in brief: as §2
[8] = (§5) Inhibition of almond seed beta-galactosidase at 1 mM after 90 mins by spectrophotometric analysis; parameters: species or system Prunus dulcis; method in brief: as §2
Prunus dulcis [9] = assay: as §5; method in brief: as §2
[10] = (§6) Inhibition of almond seed alpha-galactosidase at 1 mM after 90 mins by spectrophotometric analysis; parameters: species or system Prunus dulcis; method in brief: as §2
Prunus dulcis [11] = assay: as §6; method in brief: as §2
[12] = Inhibition of Geobacillus toebii BK1 alpha-galactosidase after 90 mins by spectrophotometric analysis
[13] = Competitive inhibition of yeast alpha-glucosidase after 90 mins by Lineweaver-Burke plot analysis; parameters: species or system Saccharomyces cerevisiae
[14] = Non-competitive inhibition of Geobacillus toebii BK1 alpha-galactosidase after 90 mins by Lineweaver-Burke plot analysis
[15] = (§7) Inhibition of yeast alpha-glucosidase at 1 mM after 90 mins by spectrophotometric analysis; parameters: species or system Saccharomyces cerevisiae; method in brief: as §2
Saccharomyces cerevisiae = assay: as §7; method in brief: as §2
[16] = (§8) Inhibition of Geobacillus toebii BK1 alpha-galactosidase at 1 mM after 90 mins by spectrophotometric analysis; method in brief: as §2
Geobacillus toebii = assay: as §8; method in brief: as §2

| IC50 [1] | Ki [2] | inhibition (Prunus dulcis [3]) | Ki [4] | inhibition (Prunus dulcis [5]) | Ki [6] | inhibition (Prunus dulcis [7]) | Ki [8] | inhibition (Prunus dulcis [9]) | Ki [10] | inhibition (Prunus dulcis [11]) | IC50 [12] | Ki [13] | Ki [14] | Ki [15] | inhibition (Saccharomyces cerevisiae) | Ki [16] | inhibition (Geobacillus toebii) | SMILES |
| --- | --- | --- | --- | --- | --- | --- | --- | --- | --- | --- | --- | --- | --- | --- | --- | --- | --- | --- |
| 1150 µM | Not Active | < 50% | Not Active | < 50% | Not Active | < 50% | Not Active | < 50% | Not Active | < 50% | 180 µM | 71 µM | 26 µM |  |  |  |  | C[C@H]1CC[C@@H](O)[C@@H](C(=O)O)N1 |
|  | Not Active | < 50% | Not Active | < 50% | Not Active | < 50% | Not Active | < 50% | Not Active | < 50% |  |  |  | Not Active | < 50% | Not Active | < 50% | C[C@H]1CC[C@@H](O)[C@@H](CO)N1 |
